Assay outcomes (PubChem)
ARNT TACC3 PPI – disrupts binding between human ARNT and TACC3. Q9Y6A5. AlphaScreen His-ARNT PAS-B/GST-TACC3 binding, luminescence; TACC3 fragment carries E629A point mutation. inhibition, % at 9.99 µM. 390,000 compounds, 0.66% hits. AID 623870;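 active = mean inhibition of replicates at least 50% and at least half of replicates each reaching 50%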;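 note: 0% = complete ARNT plus TACC3 wells and 100% = ARNT alone without TACC3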
AI-2 QS mod – modulates the Vibrio harveyi AI-2 quorum sensing system; activity change, % at 7.5 µM; Vibrio harveyi JMH597 AI-2 luminescence/OD600 ratio, 9 h; active compounds read low; strain lacks LuxN and CqsS sensors; 0 = neutral-control median; 300,000 compounds, 0.4% hits; AID 2094; in the data active = activity change below about -75%, passing the limit was not always enough;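 note: luminescence divided by OD600 gain over 9 h not by final OD600 alone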
CAL PDZ FP-1 – blocks peptide binding to human CAL PDZ domain | purified CAL PDZ, TMR-peptide fluorescence polarization, 1 h | AID 504414 | Q9HD26 | 330,000 compounds, 0.02% hits | inhibition, % at 20 µM;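 active = highest replicate inhibition of at least 40%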;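 note: plate controls were DMSO neutral control wells for no effect and unlabeled competitor peptide control wells for full effect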
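System: purified tagged CAL PDZ domain construct (CerCALP). Schedule: 1 h incubation at room temperature before polarization reading. Medium: 25 mM sodium phosphate pH 7.4, 150 mM NaCl, TCEP, IgG, Thesit. Read-out: percent inhibition from loss of millipolarization. Measured by: FP readout, S and P plane fluorescence. Probe or stimulus: fluorescent TMR peptide probe.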
Rce1 inhib – yeast Ras-converting enzyme inhibition. 290,000 compounds, 0.27% hits. Q03530. yeast membranes, quenched prenylated peptide cleavage fluorescence. calls only. AID 2563;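 active = fall in fluorescence gain of 50% or more versus controls, with final raw signal at or below 3038400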;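 note: plate controls were neutral control wells for no effect and wells lacking membranes for full effect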
Target sequence (Q03530 whole entry, looked up): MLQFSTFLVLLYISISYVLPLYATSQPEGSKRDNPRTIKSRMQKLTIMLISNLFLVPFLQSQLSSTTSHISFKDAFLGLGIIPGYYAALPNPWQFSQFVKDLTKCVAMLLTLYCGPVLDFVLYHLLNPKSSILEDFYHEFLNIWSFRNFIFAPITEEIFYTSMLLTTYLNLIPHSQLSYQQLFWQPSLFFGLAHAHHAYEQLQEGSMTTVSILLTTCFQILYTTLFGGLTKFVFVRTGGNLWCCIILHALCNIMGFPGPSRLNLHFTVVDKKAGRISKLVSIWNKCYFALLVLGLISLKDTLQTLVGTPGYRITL
CAL PDZ FP-2 – blocks peptide binding to the human CAL PDZ domain; purified CAL PDZ, TMR-peptide fluorescence polarization, 1 h; inhibition, % at 24.9 µM; 300,000 compounds, 0.92% hits; Q9HD26;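 active = mean inhibition of at least 30% with at least half of replicates also reaching 30%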;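 note: 0% = DMSO neutral control and 100% = excess unlabeled competitor peptide PRC23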
* hit, by the source's call; i = inactive; ? = inconclusive; / = not tested or not shown; + = active, no number. Most compounds without a hit are left out; they make up all but 1.7% or so of the library.

SMILES	ARNT TACC3 PPI	AI-2 QS mod	CAL PDZ FP-1	Rce1 inhib	CAL PDZ FP-2
COc1ccc(CNC(C)C2COc3ccccc3O2)c(OC)c1 (centres undefined)	-22	20	0	i	-2
COc1ccc2c(c1OC)C(=O)OC2Nc1nc(-c2cc3cc([N+](=O)[O-])ccc3oc2=O)cs1 (centres undefined)	5	21	-3	i	-2
COc1ccc(NC(=O)N2c3ccc(OC)cc3C(C)=CC2(C)C)cc1	42	186	-2	i	4
O=C(NCc1cccnc1)C1CCN(S(=O)(=O)c2cccc(C(F)(F)F)c2)CC1	0	/	1	/	/
COc1cc2[nH]c(=S)nc(NCc3ccc(C)cc3)c2cc1OC	31	5	0	i	-6
Cc1ccc(NNC(=O)c2cc(C(C)(C)C)nn2Cc2ccccc2)cc1	-2	35	0	i	-8
Nc1nonc1-n1nnc(C(=O)N/N=C/c2ccccc2)c1CSc1ccccc1	/	5	/	/	/
C[C@H]1CCCCO[C@@H](CN(C)C(=O)NC2CCCCC2)[C@@H](C)CN([C@@H](C)CO)C(=O)c2cc(NC(=O)NC3CCCCC3)ccc2O1	-6	/	/	/	/
COC(=O)CSc1nc(N)c2c3c(sc2n1)CCCC3	-3	17	-1	i	-4
O=C(Cc1ccc(F)cc1)N/N=C/c1ccccn1	8	10	-1	/	-1
Cc1cccc(-n2ncc3c(=O)[nH]c(SCC(=O)N4CC(=O)Nc5ccccc54)nc32)c1	-3	/	0	/	37*
COc1ccc(S(=O)(=O)N(CC(=O)NCc2cccnc2)Cc2ccccc2)cc1	1	3	-3	i	-6
Cc1ccc2c(c1)N(CC(=O)Nc1ccccc1F)C(=O)CO2	-7	8	-1	i	56*
O=C(CSc1ccccn1)N/N=C/c1cc([N+](=O)[O-])ccc1O	76*	?	-1	i	1
COc1ccc(Nc2nc(N(C)c3ccccc3)nc(N)c2[N+](=O)[O-])cc1	2	16	0	i	-2
CCN=c1scc(-c2ccc(F)cc2)n1/N=C/c1ccccn1	32	38	1	i	/
CCOc1ccc2[nH]c3c(N4CCc5ccccc5C4)ncnc3c2c1	/	24	/	+	/
CCOC(=O)C(=CNc1cc(C)nn1-c1ccc(C)cc1)C(=O)OCC	12	5	-2	i	-1
NCCC(=O)NCCc1cnc[nH]1	/	/	1	/	-1
COc1ccccc1-c1coc2c(CN3CCOCC3)c(O)ccc2c1=O	-1	7	0	+	-3
COC(=O)c1c(NC(=O)c2ccc([N+](=O)[O-])o2)sc2c1CCN(C(C)C)C2	4	-90*	-3	i	-4
C/C(=N\NC(=S)NC1CCCCC1)c1c(F)cccc1F	0	28	0	/	44*
O=[N+]([O-])c1ccc(O)c(/C=N/Nc2ccc(Cl)nn2)c1	58*	-4	-3	/	-3
COC(=O)c1cnn(-c2ccccc2)c1N	-3	15	-2	i	-6
COc1ccc(O)c(/C=N/NC(=S)Nc2cccnc2)c1	67*	25	0	i	-5
SMILES	ARNT TACC3 PPI	AI-2 QS mod	CAL PDZ FP-1	Rce1 inhib	CAL PDZ FP-2
CC(=O)C1CCC2C3CCC4=CC(=O)C=CC4(C)C3CCC12C (centres undefined)	-13	/	-1	/	-6
O=C(CCc1c[nH]c2ccccc12)NCCc1ccccc1	-5	-9	-1	i	-3
CCCC(=O)Nc1cc(-c2nn(C)c(=O)c3ccccc23)ccc1N1CCOCC1	17	-7	-2	i	-2
O=C(NCCCN1CCOCC1)c1cc(-c2ccc(F)cc2)no1	-2	26	-2	i	-1
CCOC(=O)C1=C(O)C(Nc2nccs2)(C(F)(F)F)N=C1C (centres undefined)	-1	17	0	i	0
O=C(Nc1cc(Cl)ccc1N1CCOCC1)c1ccncc1	3	/	0	/	-4
CCCS(=O)(=O)Nc1cccc(-c2nc3cccnc3s2)c1	46*	-4	-3	i	-1
CCCC(C)NC(=O)CSc1nnc(-c2c[nH]c3ccccc23)o1 (centres undefined)	-15	12	-2	i	46*
Clc1ccc(C(c2ccccc2Cl)C(Cl)Cl)cc1 (centres undefined)	48*	/	1	/	0
CC(C)c1nc(SCC(=O)N2CCOCC2)c2c(=O)n(C)c(=O)n(C)c2n1	1	0	1	i	-1
O=C(N/N=C/c1ccc(O)cc1O)c1ccncc1	74*	101	0	i	1
COc1ccc(NC(=O)CN(C)C(=O)Cc2n[nH]c(=O)c3ccccc23)cc1	-1	11	-1	i	31*
O=C(Nc1ccc2c(c1)CCC2)c1ccc(F)cc1	-2	-2	-1	i	-10
CCOc1cc(C(c2c(C)[nH][nH]c2=O)c2c(C)[nH][nH]c2=O)ccc1OS(=O)(=O)c1ccccc1	10	-5	0	i	-1
O=C(Nc1nnc(-c2cccnc2)o1)c1cccc(Cl)c1	52*	?	-3	i	-5
Cc1cc(-c2nnnn2-c2cc(Cl)cc(Cl)c2)no1	-9	-5	0	i	0
CC(C)CCNC(=O)CN(Cc1ccccc1)C(=O)CCC(=O)Nc1nccs1	-4	30	-2	i	-3
Cc1nnc(SCC(=O)Nc2nccs2)s1	-26	22	1	i	79*
CCOC(=O)c1cnn(-c2ccc([N+](=O)[O-])cc2)c1N	-11	17	0	i	60*
O=C(Nc1cccc2ncccc12)c1ccc([N+](=O)[O-])o1	/	-109*	-2	i	-3
C[C@@H]1CN([C@@H](C)CO)S(=O)(=O)c2ccc(-c3ccncc3)cc2O[C@@H]1CN(C)Cc1cncnc1	-8	/	/	/	/
O=C(CSc1nc2ccccc2[nH]1)NCC1CCCO1 (centres undefined)	-5	8	-2	i	40*
COC(=O)Cc1c(C)c2ccc(OCc3nn[nH]n3)cc2oc1=O	-1	20	0	i	/
CCOC(=O)C1=C(CC)OC(N)=C(C#N)C1c1ccc(NC(C)=O)cc1 (centres undefined)	-6	3	0	i	0
Cc1cccc(C(=O)Oc2c(Br)cc(Br)cc2/C=N/NC(=O)c2ccncc2)c1	/	4	0	i	/
N#Cc1cc2[nH]c3ccccc3c2[n+](-c2ccc([N+](=O)[O-])cc2)c1N	6	8	0	i	-1
CCCC#Cc1cnc2c(c1)C(=O)N([C@H](C)CO)C[C@@H](C)[C@H](CN(C)C(=O)Nc1cccc(F)c1)O2	-7	/	/	/	/
O=C(Nc1cccc(F)c1)N1CCN(C/C=C/c2ccccc2)CC1	1	23	-1	i	39*
